Bioassay records deposited in PubChem by several laboratories.
Shown is part of a subset that was picked to be rich in hits.
Fh CTSL1 inh – cathepsin L1 inhibition, PFM18AAP counter-screen; recombinant F. hepatica cathepsin L1, Z-Leu-Arg-MCA fluorescence; inhibition, % at 5.96 µM; actives 0.49% (n = 300,000);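 active = inhibition above the mean of all tested compounds plus 3 SD, set per screening campaign, cut at about 17% in these data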;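 note: 0% = plate median of test compound wells and 100% = 1 µM Z-Phe-Ala-diazomethylketone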
UPR XBP1 act – activators of adaptive arm of unfolded protein response (XBP1) | CHO-XBP1 luciferase reporter, IRE1-XBP1 UPR activation, luminescence; percent of tunicamycin response, DMSO as zero | activation, % at 20 µM | actives 0.33% (n = 330,000);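 active = versus positive control, 20 µM dose yields 30% or more activation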;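 note: 100% = tunicamycin at 10 µg/mL and 0% = DMSO only wells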
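assay system = CHO-XBP1 luciferase reporter cells | amount = 1000 cells/well | buffer or medium = F12 plus 10% FBS | compound dosing = single point, 20 µM final compound, 1% DMSO | incubation = 16-18 h cell attachment at 37 °C, then 6 h compound exposure | detection = Steady-Glo luminescence read | controls = tunicamycin 10 µg/mL and vehicle-only wells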
UCH37 DUB inh – inhibitors of human deubiquitinating enzyme UCH37. AID 588478. inhibition, % (test concentration not listed). actives 0.33% (n = 330,000). purified proteasome/UCH37, Ub-AMC cleavage fluorescence;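 active = mean inhibition over replicate wells above about 20%, limit read from the data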;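 note: 0% = compound-free wells with enzyme and 100% = wells lacking proteasome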
Target sequence (Q9Y5K5 whole entry, looked up): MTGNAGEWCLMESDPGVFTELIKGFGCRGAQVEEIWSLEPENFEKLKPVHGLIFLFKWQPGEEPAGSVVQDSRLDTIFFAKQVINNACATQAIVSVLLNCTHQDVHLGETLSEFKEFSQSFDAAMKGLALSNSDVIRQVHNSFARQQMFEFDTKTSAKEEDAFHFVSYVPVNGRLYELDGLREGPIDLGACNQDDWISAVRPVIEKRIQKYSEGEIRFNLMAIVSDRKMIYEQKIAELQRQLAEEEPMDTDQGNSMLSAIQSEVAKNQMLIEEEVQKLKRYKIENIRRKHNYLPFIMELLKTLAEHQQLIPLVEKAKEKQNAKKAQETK
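System: Proteasome-associated human UCH37 deubiquitinase; Input: 0.15 nM proteasome in added enzyme buffer; Also added: Ub-AMC substrate from 1 µM stock; Incubation: 30 min compound-proteasome preincubation then 25 min substrate reaction, room temperature; Detection: fluorescence, ex 355 nm, em 460 nm; Read-out: % inhibition of Ub-AMC cleavage fluorescence; Benchmarks: no-proteasome and no-compound wells.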
CHOP inh – blocks CHOP induction under ER stress; CHO-K1 CHOP-promoter luciferase, tunicamycin-induced, 15-18 h; inhibition, % at 10 µM; AID 2732; actives 3.8% (n = 220,000);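 active = compounds that reduced the stress-induced luciferase reporter signal by more than about 70% of percent inhibition, limit read from the data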;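 note: 0% = tunicamycin plus vehicle and 100% = wells without tunicamycin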
CHOP UPR activ – activators of apoptotic arm of unfolded protein response (CHOP) | CHO-CHOP luciferase reporter, UPR activation, luminescence; percent of tunicamycin response over DMSO baseline | activation, % at 10 µM | actives 0.34% (n = 330,000) | AID 449763;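 active = at 10 µM dose, activation of 40% or more, normalized to positive control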;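 note: 100% = tunicamycin at 10 µg/mL and 0% = DMSO alone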
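Test system: CHO CHOP reporter cells. Input: 500 CHO-CHOP cells per well. Medium: F12 with 10% FBS. Technique: luciferase luminescence. Measure: percent activation relative to tunicamycin control. Dosing: 10 µM compound, 0.5% DMSO. Timing: 16-18 h cell attachment, then 6 h compound exposure, 37 °C.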
CHOP inh conf – confirmation of CHOP induction inhibitors. CHO-CHOP promoter luciferase reporter, tunicamycin-induced, luminescence. actives 45% (n = 2,100). shares compounds with CHOP inh. inhibition, % at 10 µM;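 active = mean of three repeat readings of reporter signal inhibition above a set limit, cut at about 70% in these data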;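 note: 0% = tunicamycin plus vehicle and 100% = wells lacking tunicamycin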
Numbers without * were called inactive; i = inactive; · = no result given.

SMILES	Fh CTSL1 inh	UPR XBP1 act	UCH37 DUB inh	CHOP inh	CHOP UPR activ	CHOP inh conf
CCOC(=O)/C(C#N)=C\N(C)C	4.0	-0.4	-0.1	-27.6	-1.2	·
CNc1oc(-c2ccc(F)cc2)nc1S(=O)(=O)c1ccccc1	-0.2	-0.3	-1.6	·	1.2	·
Cc1nn(-c2ccccc2)c(N2CCCC2)c1C=NNC(=O)c1cc(-c2cccnc2)nc2ccccc12	·	·	5.6	·	·	·
CCNc1nc(Oc2c(Cl)cccc2Cl)cc(C(F)(F)F)n1	2.5	-0.8	1.8	97.5*	-0.5	101.5*
CCc1ccc(C2=C/C(=C/c3cccnc3)C(=O)O2)cc1	-11.5	-2.8	-13.0	103.2*	0.4	-59.2
Cc1ccccc1-c1nc(P(=O)(c2ccccc2)c2ccccc2)c(N2CCOCC2)o1	3.0	-1.5	-3.6	10.8	0.7	·
CCOc1cc(CNc2ccc3cn[nH]c3c2)ccc1OC	0.5	7.1	-6.7	26.5	-2.6	·
CC(=O)Oc1ccc(C=NNC(=O)CCSc2ccccc2)cc1	·	·	3.1	·	·	·
Cc1ccc(NC(=O)c2cc3ccccc3oc2=O)cc1S(=O)(=O)N(C)C	-2.1	-9.8	3.1	102.3*	-8.3	110.5*
Cc1nn(C(C)(C)C)c(C)c1C=NOC(=O)Nc1ccc(Cl)c(Cl)c1	·	·	5.5	·	·	·
O=C(CN1C(=O)S/C(=C\c2ccc(Cl)cc2)C1=O)NNC(=O)c1ccccc1O	2.4	·	-0.5	105.5*	·	14.2
N#CC(c1ccccc1O)N1N=C(c2ccccc2)CC1c1ccccc1 (stereo unspecified)	-3.7	12.9	2.7	97.1*	13.4	26.1
S=c1[nH]nc(COc2ccccc2)n1N=C/C(Cl)=C/c1ccccc1	·	·	6.0	·	·	·
Cc1ccc(-c2nc3sc(=Cc4ccco4)c(=O)n3n2)cc1	·	·	3.0	·	·	·
Clc1ccc2nc(-c3ccncc3)cc(-c3ccccc3)c2c1	-0.5	3.5	1.1	54.9	-2.5	·
CCOC(=O)CCc1c(C)nc(SCCN2CCCC2)c(C#N)c1C	-2.8	-2.4	2.3	31.5	-1.3	·
CC(=NNC(=O)CNC(=O)C(c1ccccc1)c1ccccc1)c1ccc(C(C)(C)C)cc1	·	·	-0.3	·	·	·
Cc1ccc(/C=C2\SC(=S)N(CCCC(=O)Nc3ccccn3)C2=O)cc1	1.4	-8.2	7.5	111.1*	-10.9	113.5*
CC(C)CCn1c(-c2nonc2N)nc2ccccc21	3.0	-1.1	1.2	59.1	-3.6	·
COc1cc(/C=C2\COC/C(=C\c3cc(OC)c(OC)c(OC)c3)C2=O)cc(OC)c1OC	·	·	5.5	105.8*	·	111.2*
O=S(=O)(N/N=C/c1ccc(Cl)cc1)c1ccc(Cc2ncc(C(F)(F)F)cc2Cl)s1	4.5	0.7	·	100.0*	-0.8	91.4*
O=C(NN=Cc1ccc(Cl)cc1)c1sccc1-n1cccc1	·	·	2.2	·	·	·
COc1ccccc1-n1cc([C@@H]2C[C@H]3CN(c4ccccc4)C(=O)[C@]34CCCN24)cn1	1.9	-2.0	0.8	102.0*	-3.7	103.7*
CCOc1cccc(-c2c(C(=O)NN=C(C)c3ccccn3)nnn2-c2nonc2N)c1	·	·	-0.5	·	·	·
Cc1ccccc1/C=N/Nc1ccnc2cc(Cl)ccc12	-1.0	·	·	107.0*	·	87.6*
SMILES	Fh CTSL1 inh	UPR XBP1 act	UCH37 DUB inh	CHOP inh	CHOP UPR activ	CHOP inh conf
O=C(Nc1cc(Cl)cc(Cl)c1)c1cccc(OC(F)F)c1	2.0	5.8	-0.2	97.4*	3.9	24.5
COc1ccc(C2NCCc3c2[nH]c2ccccc32)cc1CSc1nc2ccccc2s1 (stereo unspecified)	1.5	·	-0.4	99.5*	·	45.0
CCN(CC)c1ccc2cc(/C(N)=N/NC(=O)c3cccs3)c(=O)oc2c1	-4.5	92.8*	·	102.3*	27.0	-4.7
CCCCN(C)C=Nc1c(C#N)cnn1-c1ccc(C)cc1	·	·	1.5	·	·	·
CC(C)(C)c1ccc(OCC(O)CN(CCO)CC(O)Cn2ccc3ccccc32)cc1 (stereo unspecified)	8.6	-3.4	4.5	103.4*	-1.7	4.5
CC(C)(C)c1ccc(C=Nn2cnnc2)cc1	·	·	0.3	·	·	·
Cc1cc(NC(=O)c2noc3c2CCc2ccccc2-3)no1	-4.8	1.9	2.1	19.2	5.6	·
CCOC(=O)NN=Cc1ccc(N2CCOCC2)s1	·	·	-4.5	·	·	·
O=c1/c(=C\c2cc([N+](=O)[O-])cc([N+](=O)[O-])c2O)sc2nc3ccccc3n12	4.1	-2.3	·	18.3	-0.2	·
Cc1cc(Cl)ccc1N=c1ssnc1Cl	-1.7	5.1	-0.3	108.5*	-1.6	15.6
Cc1ccnc(N2C(=O)c3cccc4c([N+](=O)[O-])ccc(c34)C2=O)c1	-0.1	-10.2	-60.4	106.3*	1.8	-53.3
COc1cc(-c2nc3ccc4ccccc4c3c3c2CCC3)cc(OC)c1O	5.2	-3.0	-31.4	102.5*	1.0	106.3*
CC(C)Cn1c(CN(C)Cc2ccccc2)nc2c1c(=O)n(C)c(=O)n2C	-1.4	-2.4	3.0	54.8	-2.3	·
CC(CC(C)C)=NOc1nc(C)cc(C)n1	·	·	0.9	·	·	·
COC(=O)c1ccc2c(c1)C(C)(C)C(/C=C/c1ccc(O)cc1)=[N+]2C	-4.9	-6.7	i	112.1*	-10.8	137.6*
Cc1cccc(C)c1OCC(O)Cn1c2ccccc2c2ccccc21 (stereo unspecified)	5.5	-2.5	1.0	106.8*	-1.2	-47.9
COc1ccc(NN=C(C)C(=NO)C(=O)Nc2ccccc2)cc1	·	·	5.7	·	·	·
COC(=O)c1ccc(C=NNC(=O)C(=O)NCC2CCCO2)cc1 (stereo unspecified)	·	·	2.6	·	·	·
Cc1ccc2nc(-c3ccc(NC(=O)CNC4CC4)cc3)sc2c1	·	·	-63.4	28.4	·	·
CC(C)(C)c1ccc(C=NNc2ccc(C(=O)O)cc2)cc1	·	·	9.3	·	·	·
CC(C)(C)c1cc(NC(=O)c2ccc(OC3CCCC3)cc2)no1	2.0	4.3	2.1	23.9	3.7	·
Cc1ccccc1N1CCN(C(=O)c2ccc(Oc3ccc(C(F)(F)F)cn3)cc2)CC1	-0.6	-2.0	1.7	103.3*	-0.2	73.2*
CCOC(=O)Cn1c(=NC(=O)c2nc3ccccc3s2)sc2cc(S(N)(=O)=O)ccc21	3.7	7.4	-163.0	103.2*	-0.4	18.4
O=C(Cn1ncc(Cl)c(Cl)c1=O)NCC1CCCCC1	1.9	·	4.2	108.3*	·	-15.3
O=c1nc(Nc2ccc(OCc3ccccc3)cc2)sc2ncccc12	0.1	0.1	0.9	101.7*	-0.6	-24.3
SMILES	Fh CTSL1 inh	UPR XBP1 act	UCH37 DUB inh	CHOP inh	CHOP UPR activ	CHOP inh conf
Cc1c(Cl)cccc1NC(=S)NN=Cc1ccccc1Cl	·	·	5.1	·	·	·
Cc1ccc(-c2cc3c(nn2)-c2ccccc2C3=O)cc1	0.3	-6.0	7.3	100.6*	-9.0	107.8*
COc1ccc(C=NNC(=O)CCC(=O)Nc2ccc(Br)cc2)c(OC)c1	·	·	3.2	·	·	·
O=C(CCl)N(c1ccccc1)C1CCCCC1	-1.5	-7.9	2.2	107.4*	-1.1	16.5
CN(C)c1ccc(C=NNC(=O)C2COc3ccccc3O2)o1 (stereo unspecified)	·	·	-3.4	·	·	·
CC12CN3CCN(CC(C3)C1=NNC(=O)Nc1ccccc1)C2	·	·	-2.3	·	·	·
